Shown are actives, neighbours in structure and some others; about 4.6% of the full set was active somewhere.
OX1R antag-1: antagonists of human orexin 1 receptor (OX1R) | Orexin/Hypocretin receptor type 1 (Homo sapiens), O43613 | OX1R-expressing cells, FRET antagonist read-out | inhibition, % at 6.6 µM | hit rate 1.8% among 330,000 | AID 485270, 2010; in the data active = inhibition mostly above about 38%, no sharp cut-off; inactive = mostly below about 40%
Target sequence (O43613 whole entry, looked up): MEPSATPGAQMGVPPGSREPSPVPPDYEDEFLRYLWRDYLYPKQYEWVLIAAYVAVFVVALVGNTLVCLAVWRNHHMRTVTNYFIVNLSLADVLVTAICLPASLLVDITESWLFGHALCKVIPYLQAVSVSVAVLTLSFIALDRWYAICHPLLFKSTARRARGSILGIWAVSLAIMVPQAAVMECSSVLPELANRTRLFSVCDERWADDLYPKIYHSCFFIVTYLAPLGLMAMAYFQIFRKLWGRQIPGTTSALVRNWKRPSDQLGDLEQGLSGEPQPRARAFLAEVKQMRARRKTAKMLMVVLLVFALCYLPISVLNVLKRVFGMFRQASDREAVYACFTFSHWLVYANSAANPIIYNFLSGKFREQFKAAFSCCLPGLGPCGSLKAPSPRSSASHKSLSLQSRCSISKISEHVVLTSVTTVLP
OX1R antag-2: OX1R (HCRTR1) antagonists, primary screen, fluorescence, CHO/OX1R cells, Fluo-8 calcium, orexin A. Orexin/Hypocretin receptor type 1 (Homo sapiens), O43613. AID 434989, 2010. Fluo-8 calcium fluorescence. inhibition, % at 5 µM. hit rate 0.43% among 330,000;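 active = inhibition above its plate's threshold, mean inhibition of all tested compounds on the plate plus 3 SD, cut at about 37% in these data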
TAAR1 agonist: human TAAR1 agonists, primary screen, Fluo-8 calcium fluorescence, CHO RD-HGA16 cells | Trace amine-associated receptor 1 (Homo sapiens), Q96RJ0 | vehicle wells 0%, saturating PEA agonist 100% | activation, % at 3 µM | hit rate 0.99% among 360,000;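 active = activation above the mean activation of all test compounds in the run plus 3 SD, cut at about 38% in these data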
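Test system: RD-HGA16 (CHO) cells co-expressing Gα16 and hTAAR1 / Benchmarks: DMSO vehicle as 0%, PEA at EC100 as 100% / Repeats: no replicates (n 1) / Measure: % activation from peak over basal fluorescence ratio, DMSO-to-PEA scaled / Timing: 17-24 h plating, Fluo-8 75 min 37 °C, 30 min RT / Technique: kinetic Fluo-8 calcium fluorescence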
TAAR1 antag: human TAAR1 antagonists, primary screen, Fluo-8 calcium fluorescence, CHO RD-HGA16 cells; antagonist; inhibition, % at 3 µM; hit rate 1.5% among 360,000; AID 624466, 2012;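 active = inhibition above a per-plate cutoff, the mean inhibition of test compounds on that plate plus 3 SD, cut at about 49% in these data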
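test system = CHO RD-HGA16 cells bearing hTAAR1 | replication = singlicate | controls = DMSO-only wells and EC80 β-PEA-stimulated wells | reagent = EC80 β-phenethylamine stimulus | read-out basis = percent inhibition of PEA-evoked calcium signal, max/basal emission ratio | schedule = seeding 17-24 h prior, 75-min 37 °C, 30-min RT dye loading | signal = kinetic Fluo-8 calcium fluorescence measurement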
GPR7 antag: GPR7 receptor antagonists, primary screen, cell-based, fluorescence, single concentration. Neuropeptides B/W receptor type 1 (Homo sapiens), P48145. GPR7-expressing cells, fluorescence antagonist assay. inhibition, % at 4.4 µM. hit rate 1.1% among 290,000; in the data active = inhibition above about 16%, passing the limit was not always enough;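 also: cells stimulated with the agonist NPW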
CHO parental Ca: ATP-evoked calcium signal inhibitors, parental CHO, primary screen, counter-screen for OX1R antagonist project, cell-based, fluorescence, Fluo-8 calcium dye | hit rate 0.63% among 330,000 | parental CHO-K1, ATP-induced calcium, Fluo-8 fluorescence | inhibition, % at 5.6 µM;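 active = inhibition above that plate's mean sample inhibition plus 3 SD, cut at about 26% in these data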
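Test system: untransfected parental CHO cell line. Compound: one dose, 5.6 µM nominal. Detection: intracellular calcium via Fluo-8 no-wash fluorescent dye. Measure: % inhibition. Benchmarks: ATP-challenged DMSO wells low, unchallenged DMSO wells high.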
nonsel antag count: nonselective antagonists in TAAR1 counter-screen cells, counter-screen for hTAAR1 antagonist project, cell-based, fluorescence, calcium | hit rate 77% among 2,400 | shares compounds with TAAR1 antag | counterscreen cell line, antagonist mode | AID 651780, 2012 | inhibition, % at 3 µM; in the data active = inhibition above about 22%;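 also: CHO-Ga16 host cells stimulated with ATP at an EC80 level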
TAAR1 ant conf: human TAAR1 antagonists, retest of hits, confirmation, cell-based, fluorescence. shares compounds with TAAR1 antag. hit rate 40% among 2,400. inhibition, % at 3 µM. TAAR1-expressing cells, fluorescence antagonist read-out; in the data active = inhibition above about 49%;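 also: CHO-Ga16 host cells challenged with agonist PEA near its EC80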
Ga16 nonsel ag: calcium activation in Ga16-expressing cells, counter-screen for TAAR1 antagonist project, cell-based, fluorescence; hit rate 18% among 2,400; shares compounds with TAAR1 antag; activation, % at 3 µM; agonist counterscreen; AID 651953, 2012; in the data active = activation above about 12%
TAAR1 ag count: TAAR1 activation by candidate antagonists – cell-based, fluorescence, counter-screen for TAAR1 antagonist project; activation, % at 3 µM; hit rate 2% among 2,400; shares compounds with TAAR1 antag; AID 651955, 2012; hTAAR1 cell line, agonist mode; in the data active = activation above about 37%;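 also: CHO cells stably expressing TAAR1 with calcium dye readout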
Numbers stand for hits; i = inactive; nt = not tested or not shown.

SMILES	OX1R antag-1	OX1R antag-2	TAAR1 agonist	TAAR1 antag	GPR7 antag	CHO parental Ca	nonsel antag count	TAAR1 ant conf	Ga16 nonsel ag	TAAR1 ag count
CC(=O)Nc1ccc(S(=O)(=O)N(Cc2ccco2)Cc2cc3ccccc3[nH]c2=O)cc1	39.4	i	i	72.7	i	i	26.6	56.7	i	i
COc1ccc(C(=O)C2CCCN(Cc3cccn3-c3ccccn3)C2)c(OC)c1 (configuration not stated)	i	i	i	i	i	i	nt	nt	nt	nt
CCCc1c(-c2ccc(F)cc2F)ncn1Cc1ccccc1OC	nt	nt	i	i	nt	nt	nt	nt	nt	nt
O=C(O)c1ccccc1NC(=O)C1CCCO1 (configuration not stated)	i	i	i	i	i	i	nt	nt	nt	nt
COc1ccc([C@H]2CC(=O)C=C(c3cccc(C(C)C)c3)C2)cc1	i	i	i	50	nt	i	i	i	i	i
Cc1ccc(CNC(=O)c2cc(-c3ccccc3C)nn2CC2CC(c3cccnc3)=NO2)cc1 (configuration not stated)	i	i	i	64	nt	i	26	i	i	i
COc1ccc(/C=C/C(=O)Nc2ccc(C)c(S(=O)(=O)N3CCOCC3)c2)cc1	i	i	i	65	nt	i	31	i	13	i
Cn1c(CSCc2ccc(Cl)cc2)nnc1SCC(=O)Nc1nccs1	i	i	i	61	i	i	42	56	17	i
COCCOC(=O)c1c(C)n(C)c2ccc(OC(=O)c3ccco3)cc12	i	i	i	i	i	i	nt	nt	nt	nt
Fc1ccc(-n2nnc(-c3cccnc3)n2)cc1	i	i	i	i	i	i	nt	nt	nt	nt
O=C(CN1C(=O)NC2(CCCC2)C1=O)Nc1nc(-c2ccc(F)cc2)cs1	i	i	i	51	i	i	23	i	i	i
O=C(Cc1cccnc1)N[C@@H]1CC[C@H](CCn2cc(Cc3ccccc3)nn2)O[C@@H]1CO	nt	nt	i	i	nt	nt	nt	nt	nt	nt
COc1ccccc1OCCC(=O)NNC(=O)c1ccccc1F	i	i	i	103	nt	i	i	i	i	i
Cc1ccc(-c2c(C#N)c(N)n(-c3ccccc3C)c(=O)c2C#N)cc1	nt	nt	i	i	nt	nt	nt	nt	nt	nt
Cc1ccc(S(=O)(=O)N(C)c2ccc(OC(=O)CN3C(=O)NC4(CCCC4)C3=O)cc2)cc1	i	i	i	i	nt	i	nt	nt	nt	nt
Cc1cc(C)cc(NC(=O)c2cccc3c2C(=O)N(C2CCCCC2)C3)c1	i	i	nt	nt	i	i	nt	nt	nt	nt
O=C(N/N=C/C=C/c1ccccc1[N+](=O)[O-])c1cc(-c2ccccc2)n[nH]1	i	i	i	60	i	i	24	i	i	i
COc1ccc(-c2cn[nH]c2-c2ccc(OCc3ccc([N+](=O)[O-])cc3)cc2O)cc1OC	i	i	i	i	i	i	nt	nt	nt	nt
Cc1ccc(OCCn2cnc3cc([N+](=O)[O-])ccc3c2=O)cc1	i	i	i	78.2	i	i	31.2	51.4	i	i
O=C(Nc1ccc(N2CCN(C(=O)c3ccco3)CC2)c(Cl)c1)c1cc2ccccc2o1	72	i	i	84	i	36	41	67	i	i
CCOc1ccc2[nH]c(=O)c(CN(Cc3nnnn3Cc3ccco3)C3CCCCC3)cc2c1	i	i	i	54.3	i	i	28.1	58.2	i	i
COCCOC(=O)c1c(C)n(C)c2ccc(OC(=O)c3ccccc3OC)cc12	i	i	i	53	i	i	26	i	i	i
Nc1c(C(=O)OCC2CCCO2)c2nc3ccccc3nc2n1-c1ccc2c(c1)OCCO2 (configuration not stated)	i	i	i	52	i	i	30	i	i	i
COc1cccc(OC)c1C(=O)Oc1ccc2c(c1)O/C(=C\c1ccncc1)C2=O	i	i	i	53	i	i	41	56	i	i
Cc1ccc(CSCC(=O)Nc2cc(S(=O)(=O)N3CCOCC3)ccc2OCC(F)(F)F)cc1	nt	nt	i	81	nt	nt	i	62	i	i
SMILES	OX1R antag-1	OX1R antag-2	TAAR1 agonist	TAAR1 antag	GPR7 antag	CHO parental Ca	nonsel antag count	TAAR1 ant conf	Ga16 nonsel ag	TAAR1 ag count
Cc1cc(C)c2c(N)c(C(=O)c3cccc(Cl)c3)sc2n1	i	i	i	63	i	i	23	i	i	i
COc1cccc(NC(=O)c2cc(-c3ccccn3)nc3ccccc23)c1	i	i	i	56	nt	i	28	i	i	i
Cc1cccc(C(O)c2ncc(-c3ccc4ccccc4c3)[nH]2)c1C (configuration not stated)	nt	nt	i	i	nt	nt	nt	nt	nt	nt
C=CCN=C1NC(CCc2ccccc2)C(C(=O)OC)=C(C)N1Cc1ccccc1C(F)(F)F (configuration not stated)	nt	nt	i	i	nt	nt	nt	nt	nt	nt
O=C1Nc2ccccc2-c2nnnn2C1N1CCC(Cc2ccccc2)CC1 (configuration not stated)	nt	nt	i	i	nt	nt	nt	nt	nt	nt
O=c1cc(CN2CCN(c3ccc(Cl)c(Cl)c3)CC2)c2ccccc2o1	nt	nt	i	i	nt	nt	nt	nt	nt	nt
Cc1ccc(NC(=O)c2ccc(N3C(=O)C4CC=C(Cl)CC4C3=O)cc2)cc1 (configuration not stated)	i	i	i	62.5	i	i	23.8	i	13.4	i
O=C(CSc1ccc([N+](=O)[O-])cc1)NCC1CCCCC1	i	i	i	105	i	i	i	i	i	i
O=C(COc1ccc(Cl)cc1)Nc1nc(-c2cccs2)cs1	i	i	i	68.5	i	i	22.6	i	i	i
CCCCNC(=O)C1(C)CCN1C(=O)c1cccc(OC(F)(F)F)c1 (configuration not stated)	nt	nt	i	i	nt	nt	nt	nt	nt	nt
